According to ChEMBL document CHEMBL1240422, “Design, synthesis and biological evaluation of 3,5-diaryl-isoxazoline/isoxazole-pyrrolobenzodiazepine conjugates as potential anticancer agents” (2010):

Experiments:
Format in all cases: functional
T47D = experiment: Anticancer activity against human T47D cells after 48 hrs by SRB assay
Malme-3M = experiment: Anticancer activity against human MALME-3M cells after 48 hrs by SRB assay
PC-3 = experiment: Anticancer activity against human PC3 cells after 48 hrs by SRB assay; conditions: PC-3, 48 h
Summary of the method: (§1)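 Grown in RPMI 1640 with 10% FBS and 2 mM L-glutamine at 37 °C, 5% CO2. Seeded at densities set by doubling time, then preincubated 24 h. Continuous 48 h drug exposure at four concentrations (0.1, 1, 10, 100), triplicate wells. Fixed with cold TCA (final 10%) at 4 °C, 60 min. Stained with 0.4% SRB in 1% acetic acid, eluted with 10 mM Tris base, read at 540/690 nm. Percent growth versus control wells.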

U-251 = experiment: Anticancer activity against human U251 cells after 48 hrs by SRB assay; conditions: U-251, 48 h
CCRF-CEM = experiment: Anticancer activity against human CCRF-CEM cells after 48 hrs by SRB assay
HL-60(TB) = experiment: Anticancer activity against human HL-60(TB) cells after 48 hrs by SRB assay; conditions: HL-60, 48 h
RPMI-8226 = experiment: Anticancer activity against human RPMI8226 cells after 48 hrs by SRB assay; conditions: RPMI-8226, 48 h
HT-29 = experiment: Anticancer activity against human HT-29 cells after 48 hrs by SRB assay; conditions: HT-29, 48 h
MDA-MB-231 = experiment: Anticancer activity against human MDA-MB-231 cells after 48 hrs by SRB assay; conditions: MDA-MB-231, 48 h
SK-OV-3 = experiment: Anticancer activity against human SKOV3 cells after 48 hrs by SRB assay; conditions: SK-OV-3, 48 h
SNB-75 = experiment: Anticancer activity against human SNB75 cells after 48 hrs by SRB assay; conditions: SNB-75, 48 h
NCI-H522 = experiment: Anticancer activity against human NCI-H522 cells after 48 hrs by SRB assay; conditions: NCI-H522, 48 h
OVCAR-4 = experiment: Anticancer activity against human OVCAR4 cells after 48 hrs by SRB assay; conditions: OVCAR-4, 48 h
BT-549 = experiment: Anticancer activity against human BT549 cells after 48 hrs by SRB assay; conditions: BT-549, 48 h
SK-MEL-2 = experiment: Anticancer activity against human SK-MEL-2 cells after 48 hrs by SRB assay; conditions: SK-MEL-2, 48 h
COLO 205 = experiment: Anticancer activity against human COLO205 cells after 48 hrs by SRB assay; conditions: COLO 205, 48 h; summary of the method: as §1
MOLT-4 = experiment: Anticancer activity against human MOLT4 cells after 48 hrs by SRB assay; conditions: MOLT-4, 48 h
NCI-H460 = experiment: Anticancer activity against human NCI-H460 cells after 48 hrs by SRB assay; conditions: NCI-H460, 48 h
HCT-116 = experiment: Anticancer activity against human HCT116 cells after 48 hrs by SRB assay; conditions: HCT-116, 48 h
K562 = experiment: Anticancer activity against human K562 cells after 48 hrs by SRB assay; conditions: K562, 48 h
CAKI-1 = experiment: Anticancer activity against human Caki1 cells after 48 hrs by SRB assay; conditions: CAKI-1, 48 h
SK-MEL-28 = experiment: Anticancer activity against human SK-MEL-28 cells after 48 hrs by SRB assay; conditions: SK-MEL-28, 48 h
HCC 2998 = experiment: Anticancer activity against human HCC2998 cells after 48 hrs by SRB assay; conditions: HCC 2998, 48 h
TK-10 = experiment: Anticancer activity against human TK10 cells after 48 hrs by SRB assay; conditions: TK-10, 48 h
MDA-MB-468 = experiment: Anticancer activity against human MDA-MB-468 cells after 48 hrs by SRB assay; conditions: MDA-MB-468, 48 h
NCI-H23 = experiment: Anticancer activity against human NCI-H23 cells after 48 hrs by SRB assay; conditions: NCI-H23, 48 h
UO-31 = experiment: Anticancer activity against human UO31 cells after 48 hrs by SRB assay; conditions: UO-31, 48 h
KM12 = experiment: Anticancer activity against human KM12 cells after 48 hrs by SRB assay; conditions: KM12, 48 h
SR = experiment: Anticancer activity against human SR cells after 48 hrs by SRB assay
OVCAR-5 = experiment: Anticancer activity against human OVCAR5 cells after 48 hrs by SRB assay; conditions: OVCAR-5, 48 h
[1] = Anticancer activity against human Hs 578T cells after 48 hrs by SRB assay
SK-MEL-5 = experiment: Anticancer activity against human SK-MEL-5 cells after 48 hrs by SRB assay; conditions: SK-MEL-5, 48 h
IGROV-1 = experiment: Anticancer activity against human IGROV1 cells after 48 hrs by SRB assay; conditions: IGROV-1, 48 h
MCF7 = experiment: Anticancer activity against human MCF7 cells after 48 hrs by SRB assay; conditions: MCF7, 48 h; summary of the method: as §1
M14 = experiment: Anticancer activity against human M14 cells after 48 hrs by SRB assay; conditions: M14, 48 h
UACC-257 = experiment: Anticancer activity against human UACC257 cells after 48 hrs by SRB assay; conditions: UACC-257, 48 h
OVCAR-8 = experiment: Anticancer activity against human OVCAR8 cells after 48 hrs by SRB assay; conditions: OVCAR-8, 48 h
A498 = experiment: Anticancer activity against human A498 cells after 48 hrs by SRB assay; conditions: A498, 48 h
RXF 393 = experiment: Anticancer activity against human […] cells after 48 hrs by SRB assay; conditions: RXF 393, 48 h
MDA-MB-435 = experiment: Anticancer activity against human MDA-MB-435 cells after 48 hrs by SRB assay; conditions: MDA-MB-435, 48 h
EKVX = experiment: Anticancer activity against human EKVX cells after 48 hrs by SRB assay
SN12C = experiment: Anticancer activity against human SN12C cells after 48 hrs by SRB assay
UACC-62 = experiment: Anticancer activity against human UACC62 cells after 48 hrs by SRB assay; conditions: UACC-62, 48 h
HCT-15 = experiment: Anticancer activity against human HCT15 cells after 48 hrs by SRB assay; conditions: HCT-15, 48 h
HOP-62 = experiment: Anticancer activity against human HOP62 cells after 48 hrs by SRB assay; conditions: HOP-62, 48 h; summary of the method: as §1
SNB-19 = experiment: Anticancer activity against human SNB19 cells after 48 hrs by SRB assay; conditions: SNB-19, 48 h
NCI-H322M = experiment: Anticancer activity against human NCI-H322M cells after 48 hrs by SRB assay
SW-620 = experiment: Anticancer activity against human SW620 cells after 48 hrs by SRB assay; conditions: SW-620, 48 h
A549 = experiment: Anticancer activity against human A549 cells after 48 hrs by SRB assay; conditions: A549, 48 h; summary of the method: as §1
ACHN = experiment: Anticancer activity against human ACHN cells after 48 hrs by SRB assay
SF-268 = experiment: Anticancer activity against human SF268 cells after 48 hrs by SRB assay; conditions: SF-268, 48 h
DU-145 = experiment: Anticancer activity against human DU145 cells after 48 hrs by SRB assay; conditions: DU-145, 48 h
786-0 = experiment: Anticancer activity against human 786-0 cells after 48 hrs by SRB assay; conditions: 786-0, 48 h
SF-539 = experiment: Anticancer activity against human SF539 cells after 48 hrs by SRB assay; conditions: SF-539, 48 h
LOX IMVI = experiment: Anticancer activity against human LOXIMVI cells after 48 hrs by SRB assay
HOP-92 = experiment: Anticancer activity against human HOP92 cells after 48 hrs by SRB assay; conditions: HOP-92, 48 h
NCI-H226 = experiment: Anticancer activity against human NCI-H226 cells after 48 hrs by SRB assay; conditions: NCI-H226, 48 h
OVCAR-3 = experiment: Anticancer activity against human OVCAR-3 cells after 48 hrs by SRB assay; conditions: OVCAR-3, 48 h

COc1ccc(C2CC(c3cc(OC)c(OC)c(OC)c3)=NO2)cc1OCCCCOc1cc2c(cc1OC)C(=O)N1CCC[C@H]1C=N2 (stereo partly drawn)
GI50 (T47D): 1310 nM
GI50 (Malme-3M): 2880 nM
GI50 (PC-3): 320 nM
GI50 (U-251): 1730 nM
GI50 (CCRF-CEM): 1410 nM
GI50 (HL-60(TB)): 1900 nM
GI50 (RPMI-8226): 1430 nM
GI50 (HT-29): 2750 nM
GI50 (MDA-MB-231): 1150 nM
GI50 (SK-OV-3): 3370 nM
GI50 (SNB-75): 1710 nM
GI50 (NCI-H522): 610 nM
GI50 (OVCAR-4): 2070 nM
GI50 (BT-549): 1230 nM
GI50 (SK-MEL-2): 2030 nM
GI50 (COLO 205): 1960 nM
GI50 (MOLT-4): 1850 nM
GI50 (NCI-H460): 1850 nM
GI50 (HCT-116): 1700 nM
GI50 (K562): 1260 nM
GI50 (CAKI-1): 3090 nM
GI50 (SK-MEL-28): 2070 nM
GI50 (HCC 2998): 1580 nM
GI50 (TK-10): 3510 nM
GI50 (MDA-MB-468): 1340 nM
GI50 (NCI-H23): 1830 nM
GI50 (UO-31): 2090 nM
GI50 (KM12): 1740 nM
GI50 (SR): 1120 nM
GI50 (OVCAR-5): 3130 nM
GI50 [1]: 1100 nM
GI50 (SK-MEL-5): 1470 nM
GI50 (IGROV-1): 1570 nM
GI50 (MCF7): 1750 nM
GI50 (M14): 1730 nM
GI50 (UACC-257): 2330 nM
GI50 (OVCAR-8): 2550 nM
GI50 (A498): 1720 nM
GI50 (RXF 393): 1390 nM
GI50 (MDA-MB-435): 3540 nM
GI50 (EKVX): 3680 nM
GI50 (SN12C): 1580 nM
GI50 (UACC-62): 1520 nM
GI50 (HCT-15): 2270 nM
GI50 (HOP-62): 1680 nM
GI50 (SNB-19): 1960 nM
GI50 (NCI-H322M): 3460 nM
GI50 (SW-620): 1550 nM
GI50 (A549): 2330 nM
GI50 (ACHN): 2410 nM
GI50 (SF-268): 1890 nM
GI50 (DU-145): 320 nM
GI50 (786-0): 1570 nM
GI50 (SF-539): 1800 nM
GI50 (LOX IMVI): 1470 nM
GI50 (HOP-92): 2470 nM
GI50 (NCI-H226): 1670 nM
GI50 (OVCAR-3): 1940 nM
